From ChEMBL document CHEMBL1149678, “Synthesis and structure-activity relationship of RXR antagonists based on the diazepinylbenzoic acid structure” (Bioorg Med Chem Lett, 2007)

Legend:
[1] = biological target: T1, Retinoic acid receptor RXR-alpha (Homo sapiens, UniProt P19793); assay: Antagonist activity at human RXRalpha expressed in […] cells assessed as inhibition of LG-100268-induced transactivation; type: functional, cell-based, HEK293
T1 sequence (P19793 whole entry): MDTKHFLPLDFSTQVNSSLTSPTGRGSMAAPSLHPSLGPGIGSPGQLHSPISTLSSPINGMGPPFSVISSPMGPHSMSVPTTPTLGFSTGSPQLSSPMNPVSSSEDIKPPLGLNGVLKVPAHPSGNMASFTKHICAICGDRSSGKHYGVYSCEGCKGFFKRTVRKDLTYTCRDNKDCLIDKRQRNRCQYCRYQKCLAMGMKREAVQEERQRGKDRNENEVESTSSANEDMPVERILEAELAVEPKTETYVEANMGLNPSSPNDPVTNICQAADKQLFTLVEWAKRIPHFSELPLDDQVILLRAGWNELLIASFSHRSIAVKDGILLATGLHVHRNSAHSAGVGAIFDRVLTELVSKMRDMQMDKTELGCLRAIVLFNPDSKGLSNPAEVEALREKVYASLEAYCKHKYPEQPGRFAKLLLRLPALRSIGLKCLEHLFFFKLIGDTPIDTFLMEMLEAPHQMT

[2] = biological target: T1, Retinoic acid receptor RXR-alpha; assay: Antagonist activity at human RXRalpha expressed in […] cells assessed as inhibition of 9-cis-retinoic acid-induced transactivation; type: functional, cell-based, HEK293
[3] = Plasma clearance in rat at 1 mg/kg, iv; type: ADME, organism-based; set-up: dose 1 mg/kg, route intravenous
Procedure, shortened: (§1)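 Rats given the compound as a 1 mg/kg intravenous bolus or 3 mg/kg perorally as a suspension. Blood was sampled at various time points up to 24 h, and parent compound levels were measured by LC/MS. Clearance, terminal half-life and steady-state volume of distribution come from the iv profile, Cmax and tmax from the po profile, and bioavailability from comparing iv and po dosing.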

[4] = Terminal elimination half life in rat at 1 mg/kg, iv; type: ADME, organism-based; set-up: dose 1 mg/kg, route intravenous; details: in vivo; procedure, shortened: as §1
[5] = Volume of distribution at steady state in rat at 1 mg/kg, iv; type: ADME, organism-based; set-up: dose 1 mg/kg, route intravenous; details: in vivo, read-out: Vdss; procedure, shortened: as §1
[6] = Tmax in rat at 3 mg/kg, po; type: ADME, organism-based; set-up: dose 3 mg/kg, route oral; details: in vivo; procedure, shortened: as §1
[7] = Cmax in rat at 3 mg/kg, po; type: ADME, organism-based; set-up: dose 3 mg/kg, route oral; details: in vivo; procedure, shortened: as §1
[8] = Bioavailability in rat at 1 mg/kg, iv and 3 mg/kg, po; type: ADME, organism-based; details: in vivo; procedure, shortened: as §1

Row | IC50 [1] [nM] | IC50 [2] [nM] | Compound | also measured
1 | 1400 | 510 | CN1c2ccc(NS(=O)(=O)c3ccccc3)cc2N=C(c2ccc(C(=O)O)cc2)c2cc3c(cc21)C(C)(C)CCC3(C)C | –
2 | 2600 | 1400 | CN1c2ccc(NS(=O)(=O)c3ccccc3C(F)(F)F)cc2N=C(c2ccc(C(=O)O)cc2)c2cc3c(cc21)C(C)(C)CCC3(C)C | –
3 | 320 | 200 | CCCCS(=O)(=O)Nc1ccc2c(c1)N=C(c1ccc(C(=O)O)cc1)c1cc3c(cc1N2CC)C(C)(C)CCC3(C)C | –
4 | 4100 | 4200 | CN1c2ccc(NC(=O)c3cccc(C(F)(F)F)c3)cc2N=C(c2ccc(C(=O)O)cc2)c2cc3c(cc21)C(C)(C)CCC3(C)C | –
5 | 3400 | 850 | CN1c2ccc(NS(=O)(=O)c3cccc4ccccc34)cc2N=C(c2ccc(C(=O)O)cc2)c2cc3c(cc21)C(C)(C)CCC3(C)C | –
6 | 5200 | 1500 | CN1c2ccc(NC(=O)/C=C/c3ccccc3)cc2N=C(c2ccc(C(=O)O)cc2)c2cc3c(cc21)C(C)(C)CCC3(C)C | –
7 | 570 | 340 | CCCS(=O)(=O)Nc1ccc2c(c1)N=C(c1ccc(C(=O)O)cc1)c1cc3c(cc1N2CC)C(C)(C)CCC3(C)C | –
8 | 7400 | 7300 | CCNC(=O)Nc1ccc2c(c1)N=C(c1ccc(C(=O)O)cc1)c1cc3c(cc1N2C)C(C)(C)CCC3(C)C | –
9 | 4100 | 1200 | CN1c2ccc(NS(=O)(=O)c3cc(C(F)(F)F)cc(C(F)(F)F)c3)cc2N=C(c2ccc(C(=O)O)cc2)c2cc3c(cc21)C(C)(C)CCC3(C)C | –
10 | 2300 | 1200 | CN1c2ccc(NS(=O)(=O)c3cccc(F)c3)cc2N=C(c2ccc(C(=O)O)cc2)c2cc3c(cc21)C(C)(C)CCC3(C)C | –
11 | > 100000 | > 10000 | CN1c2ccc(NCc3ccccc3)cc2N=C(c2ccc(C(=O)O)cc2)c2cc3c(cc21)C(C)(C)CCC3(C)C | –
12 | 4400 | 2400 | CN1c2ccc(NS(C)(=O)=O)cc2N=C(c2ccc(C(=O)O)cc2)c2cc3c(cc21)C(C)(C)CCC3(C)C | –
13 | 1300 | 880 | CN1c2ccc(NC(=O)Cc3ccc(F)cc3)cc2N=C(c2ccc(C(=O)O)cc2)c2cc3c(cc21)C(C)(C)CCC3(C)C | –
14 | 160 | 95 | CCN1c2ccc(NS(=O)(=O)c3cccc(C(F)(F)F)c3)cc2N=C(c2ccc(C(=O)O)cc2)c2cc3c(cc21)C(C)(C)CCC3(C)C | clearance [3]: 8.33 mL/min/kg; half-life [4]: 2.1 h; Vd [5]: 1.2 L/kg; Tmax [6]: 4.7 h; Cmax [7]: 468 nM; bioavailability [8]: 36%
15 | 7200 | 2900 | CN1c2ccc(NC(=O)C34CC5CC(CC(C5)C3)C4)cc2N=C(c2ccc(C(=O)O)cc2)c2cc3c(cc21)C(C)(C)CCC3(C)C | –
16 | 2000 | 900 | CN1c2ccc(NC(=O)c3ccccc3)cc2N=C(c2ccc(C(=O)O)cc2)c2cc3c(cc21)C(C)(C)CCC3(C)C | –
17 | 2500 | 970 | CN1c2ccc(NC(=O)Cc3ccccc3)cc2N=C(c2ccc(C(=O)O)cc2)c2cc3c(cc21)C(C)(C)CCC3(C)C | –
18 | 2500 | 470 | COc1ccc(S(=O)(=O)Nc2ccc3c(c2)N=C(c2ccc(C(=O)O)cc2)c2cc4c(cc2N3C)C(C)(C)CCC4(C)C)cc1 | –
19 | 7100 | 2200 | CCC(=O)Nc1ccc2c(c1)N=C(c1ccc(C(=O)O)cc1)c1cc3c(cc1N2C)C(C)(C)CCC3(C)C | –
20 | 1500 | 480 | CN1c2ccc(NS(=O)(=O)c3cccc(C(F)(F)F)c3)cc2N=C(c2ccc(C(=O)O)cc2)c2cc3c(cc21)C(C)(C)CCC3(C)C | –
21 | 4900 | 840 | CCS(=O)(=O)Nc1ccc2c(c1)N=C(c1ccc(C(=O)O)cc1)c1cc3c(cc1N2C)C(C)(C)CCC3(C)C | –
22 | 3900 | 3100 | CCCN1c2ccc(NC(=O)Cc3ccc(F)cc3)cc2N=C(c2ccc(C(=O)O)cc2)c2cc3c(cc21)C(C)(C)CCC3(C)C | –
23 | 1200 | 720 | CCN1c2ccc(NC(=O)Cc3ccc(F)cc3)cc2N=C(c2ccc(C(=O)O)cc2)c2cc3c(cc21)C(C)(C)CCC3(C)C | –
24 | 4400 | 2300 | CN1c2ccc(NS(=O)(=O)c3ccccc3F)cc2N=C(c2ccc(C(=O)O)cc2)c2cc3c(cc21)C(C)(C)CCC3(C)C | –

Row | IC50 [1] [nM] | IC50 [2] [nM] | Compound | also measured
25 | 2500 | 2800 | CN1c2ccc(NC(=O)NCc3ccccc3)cc2N=C(c2ccc(C(=O)O)cc2)c2cc3c(cc21)C(C)(C)CCC3(C)C | –
26 | > 100000 | > 10000 | CNc1ccc2c(c1)N=C(c1ccc(C(=O)O)cc1)c1cc3c(cc1N2C)C(C)(C)CCC3(C)C | –
27 | 2200 | 1100 | CN1c2ccc(NS(=O)(=O)c3ccc(C(F)(F)F)cc3)cc2N=C(c2ccc(C(=O)O)cc2)c2cc3c(cc21)C(C)(C)CCC3(C)C | –
28 | > 100000 | > 10000 | CCCCNc1ccc2c(c1)N=C(c1ccc(C(=O)O)cc1)c1cc3c(cc1N2C)C(C)(C)CCC3(C)C | –
29 | 5200 | 1000 | CN1c2ccc(NS(=O)(=O)Cc3ccccc3)cc2N=C(c2ccc(C(=O)O)cc2)c2cc3c(cc21)C(C)(C)CCC3(C)C | –
30 | 1600 | 1700 | CN1c2ccc(NC(=O)c3ccc(F)cc3)cc2N=C(c2ccc(C(=O)O)cc2)c2cc3c(cc21)C(C)(C)CCC3(C)C | –
31 | 3900 | 1800 | CCCC(=O)Nc1ccc2c(c1)N=C(c1ccc(C(=O)O)cc1)c1cc3c(cc1N2C)C(C)(C)CCC3(C)C | –
32 | 810 | 130 | CCCN1c2ccc(NS(=O)(=O)c3ccc(F)cc3)cc2N=C(c2ccc(C(=O)O)cc2)c2cc3c(cc21)C(C)(C)CCC3(C)C | –
33 | 2900 | 400 | CN1c2ccc(NS(=O)(=O)/C=C/c3ccccc3)cc2N=C(c2ccc(C(=O)O)cc2)c2cc3c(cc21)C(C)(C)CCC3(C)C | –
34 | 2500 | 430 | Cc1ccc(S(=O)(=O)Nc2ccc3c(c2)N=C(c2ccc(C(=O)O)cc2)c2cc4c(cc2N3C)C(C)(C)CCC4(C)C)cc1 | –
35 | 850 | 140 | CCCCS(=O)(=O)Nc1ccc2c(c1)N=C(c1ccc(C(=O)O)cc1)c1cc3c(cc1N2CCC)C(C)(C)CCC3(C)C | –
36 | 190 | 76 | CCCN1c2ccc(NS(=O)(=O)c3cccc(C(F)(F)F)c3)cc2N=C(c2ccc(C(=O)O)cc2)c2cc3c(cc21)C(C)(C)CCC3(C)C | clearance [3]: 6.67 mL/min/kg; half-life [4]: 1.8 h; Vd [5]: 1.1 L/kg; Tmax [6]: 4 h; Cmax [7]: 519 nM; bioavailability [8]: 21%
37 | 840 | 550 | CCCN1c2ccc(NS(=O)(=O)CCC)cc2N=C(c2ccc(C(=O)O)cc2)c2cc3c(cc21)C(C)(C)CCC3(C)C | –
38 | 14000 | 15000 | CNC(=O)Nc1ccc2c(c1)N=C(c1ccc(C(=O)O)cc1)c1cc3c(cc1N2C)C(C)(C)CCC3(C)C | –
39 | 1700 | 190 | CN1c2ccc(NS(=O)(=O)c3ccc(F)cc3)cc2N=C(c2ccc(C(=O)O)cc2)c2cc3c(cc21)C(C)(C)CCC3(C)C | –
40 | 910 | 370 | CCCCS(=O)(=O)Nc1ccc2c(c1)N=C(c1ccc(C(=O)O)cc1)c1cc3c(cc1N2C)C(C)(C)CCC3(C)C | –
41 | 6200 | 1300 | CN1c2ccc(NS(=O)(=O)c3ccc(-c4ccccc4)cc3)cc2N=C(c2ccc(C(=O)O)cc2)c2cc3c(cc21)C(C)(C)CCC3(C)C | –
42 | 5600 | 1900 | CC(C)C(=O)Nc1ccc2c(c1)N=C(c1ccc(C(=O)O)cc1)c1cc3c(cc1N2C)C(C)(C)CCC3(C)C | –
43 | 3400 | 3300 | CCCCNC(=O)Nc1ccc2c(c1)N=C(c1ccc(C(=O)O)cc1)c1cc3c(cc1N2C)C(C)(C)CCC3(C)C | –
44 | 5200 | 6200 | CCCNC(=O)Nc1ccc2c(c1)N=C(c1ccc(C(=O)O)cc1)c1cc3c(cc1N2C)C(C)(C)CCC3(C)C | –
45 | 2100 | 250 | CCCS(=O)(=O)Nc1ccc2c(c1)N=C(c1ccc(C(=O)O)cc1)c1cc3c(cc1N2C)C(C)(C)CCC3(C)C | –
46 | 4500 | 1500 | CN1c2ccc(NC(=O)C3CCCCC3)cc2N=C(c2ccc(C(=O)O)cc2)c2cc3c(cc21)C(C)(C)CCC3(C)C | –
47 | 420 | 220 | CCN1c2ccc(NS(=O)(=O)c3ccc(F)cc3)cc2N=C(c2ccc(C(=O)O)cc2)c2cc3c(cc21)C(C)(C)CCC3(C)C | –
